From ChEMBL document CHEMBL4312030, “Synthesis, biological evaluation, and docking study of indole aryl sulfonamides as aromatase inhibitors” (Eur J Med Chem, 2020) come the findings set out here.

The source made the active and inactive calls. No cut-off for these calls is given here.

The target in assay [1] is T1, Aromatase (Homo sapiens, UniProt P11511).
T1 sequence (P11511 whole entry): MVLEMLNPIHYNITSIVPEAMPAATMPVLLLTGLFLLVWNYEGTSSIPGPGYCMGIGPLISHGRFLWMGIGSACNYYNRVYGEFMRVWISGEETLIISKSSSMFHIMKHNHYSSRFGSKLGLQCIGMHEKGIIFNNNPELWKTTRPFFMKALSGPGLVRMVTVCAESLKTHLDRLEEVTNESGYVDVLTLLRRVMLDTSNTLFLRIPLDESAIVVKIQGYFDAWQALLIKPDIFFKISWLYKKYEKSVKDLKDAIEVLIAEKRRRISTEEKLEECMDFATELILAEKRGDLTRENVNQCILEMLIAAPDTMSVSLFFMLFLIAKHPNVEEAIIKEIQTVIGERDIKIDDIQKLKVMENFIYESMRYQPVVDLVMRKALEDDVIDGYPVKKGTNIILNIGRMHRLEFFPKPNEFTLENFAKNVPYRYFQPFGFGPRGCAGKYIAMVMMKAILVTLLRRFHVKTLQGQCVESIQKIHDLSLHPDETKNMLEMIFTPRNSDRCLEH
The assay can be described thus: Inhibition of recombinant human aromatase at 1 uM preincubated for 10 mins followed by substrate and beta-NADP+ addition and measured for 60 mins by fluorimetric assay relative to letrozole. Conditions: 1 h. In a few lines:
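Fluorimetric kit assay with recombinant human aromatase plus NADPH generating system; compounds at 1 µM final (from 5X in ACN; solvent 0.5% ACN), preincubated 10 min at 37°C.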

In assay [2] the target is T1, Aromatase. Kind of assay: Inhibition of recombinant human aromatase preincubated for 10 mins followed by substrate and beta-NADP+ addition and measured for 60 mins by fluorimetric assay. In a few lines: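 Recombinant human aromatase with NADPH generating system, preincubated 10 min at 37°C with inhibitor at 0.01-100 µM final (5X stocks 0.05-500 µM in ACN). Fluorogenic substrate/β-NADP+ added; fluorescence Ex/Em 488/527 nm kinetic 60 min. IC50 from fitted multi-point dose-response curves; mean of triplicate ± RSD.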

Assay [3] relates to MCF7. The assay can be described thus: Cytotoxicity against human MCF7 cells assessed as reduction in cell viability at 100 uM after 24 to 72 hrs by MTT assay. It is filed as functional, cell-based. In a few lines: (§1)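 MCF7 cells in DMEM high glucose with 10% FBS, 1% pen/strep, seeded 1x10⁴/well, adhered 24 h, then treated 0-250 µM for 24, 48 or 72 h. MTT (1 mg/ml, 1:10 in fresh medium) 4 h at 37°C, 5% CO₂; formazan dissolved in DMSO, OD 540 nm. Expressed as % of DMSO-treated cells (final DMSO <0.2%); three experiments in triplicate (n=9).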
In general terms: Formazan colour is commonly taken as a measure of viable cells.

Assay [4] deals with MCF7. Kind of assay: Cytotoxicity against human MCF7 cells assessed as LDH release up to 250 uM after 24 hrs by CytoTox 96 Non-Radioactive assay relative to control. It is filed as functional. In a few lines:
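MCF7 cells (DMEM high glucose, 10% FBS, 1% pen/strep) seeded 1x10⁴/well, adhered 24 h, then exposed to 0-250 µM for 24 h. Supernatants centrifuged 450xg 4 min; LDH measured by 30-min coupled INT-to-formazan reaction, absorbance 490 and 690 nm. %LDH released = [(A490–B690)/(C–B)]×100, C = positive control cell lysate.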
Background: LDH leaks from cells whose membrane has failed.

For assay [5], the system named is MCF7. The assay can be described thus: Cytotoxicity against human MCF7 cells assessed as cell metabolic activity after 24 hrs by MTT assay relative to control. It is filed as functional. The procedure, abridged:
as §1

The test system of assay [6] is MCF7. The assay can be described thus: Cytotoxicity against human MCF7 cells assessed as cell metabolic activity at 10 uM after 48 hrs by MTT assay relative to control. It is filed as functional. In a few lines:
as §1

The test system of assay [7] is MCF7. The assay can be described thus: Cytotoxicity against human MCF7 cells assessed as cell metabolic activity at 250 uM after 24 hrs by MTT assay relative to control. It is filed as functional. In a few lines:
as §1

The subject of assay [8] is MCF7. Kind of assay: Cytotoxicity against human MCF7 cells assessed as active metabolizing cells at 100 uM after 48 hrs by MTT assay relative to control. It is filed as functional. In a few lines: as §1
Assay [9] concerns MCF7. The assay can be described thus: Cytotoxicity against human MCF7 cells assessed as active metabolizing cells at 250 uM after 48 hrs by MTT assay relative to control. It is filed as functional. The procedure, abridged: as §1
In assay [10] the test system is MCF7. The assay can be described thus: Cytotoxicity against human MCF7 cells assessed as reduction in cell viability after 72 hrs by MTT assay. It is filed as functional, cell-based. In a few lines:
as §1

The term inhibition denotes the relative decrease from the control value, in per cent. `N#Cc1ccc(S(=O)(=O)NCCc2c[nH]c3ccccc23)c(Cl)c1`: the inhibition at 1 µM on Aromatase [1] was 19.7%.

For orientation: IC50 means the concentration needed to halve the response being measured. For the compound `O=S(=O)(NCCc1c[nH]c2ccccc12)c1ccccc1`, the inhibition at 1 µM on Aromatase [1] came out at 110%. Besides, at Aromatase [2], the IC50 came out at 200 nM. The inhibition entry in the assay on MCF7 [3] is “Active”. Also, the results for the Activity in the assay on MCF7 [4], in the assay with MCF7 [5] and in the assay with MCF7 [6] were 35 - 40%, 45% and 40 - 45%, respectively.

Regarding `O=S(=O)(Cc1ccccc1)Nc1ccc2[nH]ccc2c1`, the inhibition at 1 µM at Aromatase [1] was found to be 129%. Also, at Aromatase [2], the IC50 was 160 nM. Besides, the Activity in the assay with MCF7 [7] is given as 38.62%; in the assay with MCF7 [8] it was 19.53%; in the assay on MCF7 [9] it was 20.08%; with MCF7 [4], 35 - 40%; in the assay with MCF7 [5] it was 45%; in the assay on MCF7 [6], 40 - 45%. In the assay on MCF7 [10], the inhibition entry is “Dose-dependent effect”.

For `Cc1ccc(S(=O)(=O)Nc2ccc3[nH]ccc3c2)cc1[N+](=O)[O-]`, at Aromatase [1], the inhibition at 1 µM was determined as 12.8%.

As for `Cc1ccc(S(=O)(=O)NCc2ccc3[nH]ccc3c2)cc1`, the inhibition at 1 µM at Aromatase [1] stood at 33.4%.

For the compound `Cc1ccc(S(=O)(=O)NCCc2c[nH]c3ccccc23)cc1[N+](=O)[O-]`, at Aromatase [1], the inhibition at 1 µM came out at 30.6%.

As to `O=[N+]([O-])c1cccc(S(=O)(=O)Nc2ccc3cc[nH]c3c2)c1`, the inhibition at 1 µM on Aromatase [1] worked out at 18.6%.

Take `O=S(=O)(NCc1ccc2[nH]ccc2c1)c1ccccc1`: on Aromatase [1], the inhibition at 1 µM came out at 20.7%.

Regarding `O=S(=O)(Cc1ccccc1)NCc1ccc2[nH]ccc2c1`, the inhibition at 1 µM at Aromatase [1] came to 16.4%.

Regarding `Cc1ccc(S(=O)(=O)Nc2ccc3cc[nH]c3c2)cc1`, on Aromatase [1], the inhibition at 1 µM worked out at 83.2%. Also, the IC50 at Aromatase [2] is 490 nM. The Activity is listed as 36.63% with MCF7 [7]; 20.78% with MCF7 [8]; 22.08% with MCF7 [9]; 35 - 40% with MCF7 [4]; 45% in the assay with MCF7 [5]; 40 - 45% in the assay on MCF7 [6]. In addition, the inhibition result in the assay with MCF7 [10] was “Dose-dependent effect”.

Take `Cc1ccc(S(=O)(=O)NCCc2c[nH]c3ccccc23)cc1`: the inhibition at 1 µM on Aromatase [1] was determined as 43.5%.

Turning to `O=S(=O)(Cc1ccccc1)Nc1ccc2cc[nH]c2c1`, on Aromatase [1], the inhibition at 1 µM was found to be 15.3%.

As for `O=S(=O)(Cc1ccccc1)NCCc1c[nH]c2ccccc12`, at Aromatase [1], the inhibition at 1 µM is 75.2%. Also, the IC50 on Aromatase [2] came out at 750 nM. Besides, the inhibition entry with MCF7 [3] was “Active”. Moreover, the Activity in the assay with MCF7 [4] is on record as 35 - 40%; in the assay with MCF7 [5], 45%; in the assay with MCF7 [6], 40 - 45%.
